{
  "source": "ChEMBL document CHEMBL4014350",
  "about": "“Alkoxyurea-Based Histone Deacetylase Inhibitors Increase Cisplatin Potency in Chemoresistant Cancer Cell Lines” (J Med Chem, 2017)",
  "key": {"Homo sapiens [1]": {"organism": "Homo sapiens", "experiment": "Selectivity index, ratio of IC50 for human recombinant HDAC8 to IC50 for full length human recombinant N-terminal GST-tagged HDAC6 expressed in baculovirus infected sf9 cells", "procedure,_shortened": "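Ratio of isolated-enzyme IC50 values. HDAC1, HDAC6 and HDAC8 IC50s were each the mean ± SD of three independent experiments.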"}, "[2]": {"molecular_target": "T1, Histone deacetylase 1/6 (Homo sapiens) (UniProt Q13547+Q9UBN7)", "T1 sequence (Q13547 whole entry, looked up)": "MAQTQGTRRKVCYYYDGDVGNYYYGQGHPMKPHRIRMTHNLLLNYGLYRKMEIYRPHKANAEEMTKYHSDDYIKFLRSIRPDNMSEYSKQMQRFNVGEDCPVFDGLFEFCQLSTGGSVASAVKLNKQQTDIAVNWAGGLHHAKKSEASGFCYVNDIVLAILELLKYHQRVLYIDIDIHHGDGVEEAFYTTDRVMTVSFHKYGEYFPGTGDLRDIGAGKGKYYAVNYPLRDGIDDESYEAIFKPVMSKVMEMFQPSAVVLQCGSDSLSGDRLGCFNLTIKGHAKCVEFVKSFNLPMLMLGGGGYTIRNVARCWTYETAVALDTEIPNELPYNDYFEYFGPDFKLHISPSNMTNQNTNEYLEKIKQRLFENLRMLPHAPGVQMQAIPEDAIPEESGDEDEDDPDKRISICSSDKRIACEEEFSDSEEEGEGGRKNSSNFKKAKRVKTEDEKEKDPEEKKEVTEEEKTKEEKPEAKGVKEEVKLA", "T1 sequence (Q9UBN7 whole entry, looked up)": "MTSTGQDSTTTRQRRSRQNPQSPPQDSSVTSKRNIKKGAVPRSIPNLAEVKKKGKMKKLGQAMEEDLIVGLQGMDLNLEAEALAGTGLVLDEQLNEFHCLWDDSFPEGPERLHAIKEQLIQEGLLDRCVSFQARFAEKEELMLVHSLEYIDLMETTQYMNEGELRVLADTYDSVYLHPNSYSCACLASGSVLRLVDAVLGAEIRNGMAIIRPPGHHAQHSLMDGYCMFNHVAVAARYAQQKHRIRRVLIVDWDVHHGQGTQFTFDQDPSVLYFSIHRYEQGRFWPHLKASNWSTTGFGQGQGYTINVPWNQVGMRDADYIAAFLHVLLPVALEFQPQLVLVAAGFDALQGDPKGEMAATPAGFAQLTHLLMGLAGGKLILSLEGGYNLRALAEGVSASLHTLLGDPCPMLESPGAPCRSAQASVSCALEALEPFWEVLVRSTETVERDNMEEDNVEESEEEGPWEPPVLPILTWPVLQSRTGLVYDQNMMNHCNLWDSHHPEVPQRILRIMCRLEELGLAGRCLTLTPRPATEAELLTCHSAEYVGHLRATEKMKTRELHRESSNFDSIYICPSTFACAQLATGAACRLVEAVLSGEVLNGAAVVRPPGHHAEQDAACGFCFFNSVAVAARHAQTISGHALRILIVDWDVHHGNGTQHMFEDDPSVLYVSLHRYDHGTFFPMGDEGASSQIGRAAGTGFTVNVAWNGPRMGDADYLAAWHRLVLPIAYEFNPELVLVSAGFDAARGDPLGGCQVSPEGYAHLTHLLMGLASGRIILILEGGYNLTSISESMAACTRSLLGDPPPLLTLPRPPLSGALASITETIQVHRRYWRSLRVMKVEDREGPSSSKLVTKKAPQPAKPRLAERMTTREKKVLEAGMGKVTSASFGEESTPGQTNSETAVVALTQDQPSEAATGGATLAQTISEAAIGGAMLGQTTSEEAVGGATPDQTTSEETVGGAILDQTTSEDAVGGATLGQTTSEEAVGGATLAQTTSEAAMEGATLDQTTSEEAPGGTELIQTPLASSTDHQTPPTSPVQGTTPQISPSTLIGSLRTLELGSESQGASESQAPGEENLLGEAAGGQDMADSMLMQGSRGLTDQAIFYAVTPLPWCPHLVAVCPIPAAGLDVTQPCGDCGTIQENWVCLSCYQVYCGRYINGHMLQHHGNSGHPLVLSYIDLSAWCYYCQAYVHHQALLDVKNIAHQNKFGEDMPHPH", "experiment": "Inhibition of HDAC1/HDAC6 in human Cal27CisR cells assessed as potentiation of 5 uM cisplatin-induced cytotoxicity by measuring combination index at 500 uM preincubated for 48 hrs followed by cisplatin treatment measured after 72 hrs by MTT assay", "format": "cell-based", "procedure,_shortened": "(§1)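 Cal27 and cisplatin-resistant Cal27CisR cells were preincubated with the HDAC inhibitor for 48 h, then given cisplatin in combination. Viability was read by MTT after 72 h. The combination index was computed by the Chou–Talalay method: CI > 1 is antagonism, CI = 1 is additive, and CI < 0.9 is synergism. Points with fraction affected below 0.20 were flagged.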"}, "[3]": {"molecular_target": "T1, Histone deacetylase 1/6 (Homo sapiens)", "experiment": "Inhibition of HDAC1/HDAC6 in human Cal27CisR cells assessed as potentiation of 10 uM cisplatin-induced cytotoxicity by measuring combination index at 600 nM preincubated for 48 hrs followed by cisplatin treatment measured after 72 hrs by MTT assay"}, "[4]": {"experiment": "Inhibition of HDAC in human A2780CisR cells using Boc-Lys(epsilon-Ac)-AMC as substrate preincubated for 18 hrs followed by substrate addition measured after 3 hrs by fluorescence assay", "format": "cell-based"}, "[5]": {"molecular_target": "T1, Histone deacetylase 1/6 (Homo sapiens)", "experiment": "Inhibition of HDAC1/HDAC6 in human Cal27CisR cells assessed as potentiation of 20 uM cisplatin-induced cytotoxicity by measuring combination index at 800 nM preincubated for 48 hrs followed by cisplatin treatment measured after 72 hrs by MTT assay"}, "[6]": {"molecular_target": "T1, Histone deacetylase 1/6 (Homo sapiens)", "experiment": "Inhibition of HDAC1/HDAC6 in human Cal27CisR cells assessed as potentiation of 3.16 uM cisplatin-induced cytotoxicity by measuring combination index at 500 nM preincubated for 48 hrs followed by cisplatin treatment measured after 72 hrs by MTT assay"}, "[7]": {"molecular_target": "T1, Histone deacetylase 1/6 (Homo sapiens)", "experiment": "Inhibition of HDAC1/HDAC6 in human Cal27CisR cells assessed as potentiation of 3.16 uM cisplatin-induced cytotoxicity by measuring combination index at 800 nM preincubated for 48 hrs followed by cisplatin treatment measured after 72 hrs by MTT assay"}, "[8]": {"experiment": "Inhibition of HDAC in human Cal27CisR cells using Boc-Lys(epsilon-Ac)-AMC as substrate preincubated for 18 hrs followed by substrate addition measured after 3 hrs by fluorescence assay", "format": "cell-based"}, "[9]": {"molecular_target": "T1, Histone deacetylase 1/6 (Homo sapiens)", "experiment": "Inhibition of HDAC1/HDAC6 in human Cal27CisR cells assessed as potentiation of 1 uM cisplatin-induced cytotoxicity by measuring combination index at 600 uM preincubated for 48 hrs followed by cisplatin treatment measured after 72 hrs by MTT assay", "format": "cell-based", "procedure,_shortened": "(§2)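 Cal27CisR cells preincubated 48 h with the HDAC inhibitor, then exposed to cisplatin for 72 h. Viability read by MTT. Combination index calculated by the Chou–Talalay method: CI > 1 antagonism, CI = 1 additive, CI < 0.9 synergism. Points with fraction affected below 0.20 are flagged. Values are the mean of three experiments.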"}, "[10]": {"molecular_target": "T1, Histone deacetylase 1/6 (Homo sapiens)", "experiment": "Inhibition of HDAC1/HDAC6 in human Cal27CisR cells assessed as potentiation of 1 uM cisplatin-induced cytotoxicity by measuring combination index at 700 uM preincubated for 48 hrs followed by cisplatin treatment measured after 72 hrs by MTT assay", "format": "cell-based", "procedure,_shortened": "as §2"}, "Homo sapiens [11]": {"organism": "Homo sapiens", "experiment": "Selectivity ratio of IC50 for recombinant human N-terminal GST-tagged/C-terminal His-tagged HDAC4 to IC50 for full length human recombinant N-terminal GST-tagged HDAC6 expressed in baculovirus infected sf9 cells", "procedure,_shortened": "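Ratio of isolated-enzyme IC50 values. The HDAC4 IC50 was determined in duplicate by an external contract service. The HDAC6 IC50 was the mean ± SD of three independent experiments.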"}, "[12]": {"molecular_target": "T1, Histone deacetylase 1/6 (Homo sapiens)", "experiment": "Inhibition of HDAC1/HDAC6 in human Cal27CisR cells assessed as potentiation of 20 uM cisplatin-induced cytotoxicity by measuring combination index at 500 nM preincubated for 48 hrs followed by cisplatin treatment measured after 72 hrs by MTT assay"}, "[13]": {"molecular_target": "T1, Histone deacetylase 1/6 (Homo sapiens)", "experiment": "Inhibition of HDAC1/HDAC6 in human Cal27CisR cells assessed as potentiation of 5 uM cisplatin-induced cytotoxicity by measuring combination index at 700 uM preincubated for 48 hrs followed by cisplatin treatment measured after 72 hrs by MTT assay", "format": "cell-based", "procedure,_shortened": "as §1"}, "CAL-27 [14]": {"system": "CAL-27", "experiment": "Potentiation of 5 uM cisplatin-induced cytotoxicity against human CAL27 cells assessed as decrease in cell viability by measuring combination index at 500 uM preincubated for 48 hrs followed by cisplatin treatment measured after 72 hrs by MTT assay", "format": "functional", "details": "in the assay text read “at 500 nM” for “at 500 uM”", "procedure,_shortened": "(§3)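 HDAC inhibitor was added 48 h before cisplatin, then cells were exposed to cisplatin for 72 h and viability was read by MTT assay. Combination index was computed by the Chou–Talalay method: CI > 1 is antagonism, CI = 1 additive, CI < 0.9 synergism. Points with fraction affected below 0.20 were flagged.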"}, "CAL-27 [15]": {"system": "CAL-27", "experiment": "Potentiation of 0.5 uM cisplatin-induced cytotoxicity against human CAL27 cells assessed as decrease in cell viability measuring combination index at 500 uM preincubated for 48 hrs followed by cisplatin treatment measured after 72 hrs by MTT assay", "format": "functional", "details": "in the assay text read “at 500 nM” for “at 500 uM”", "procedure,_shortened": "as §1"}, "CAL-27 [16]": {"system": "CAL-27", "experiment": "Potentiation of 2 uM cisplatin-induced cytotoxicity against human CAL27 cells assessed as decrease in cell viability by measuring combination index at 700 uM preincubated for 48 hrs followed by cisplatin treatment measured after 72 hrs by MTT assay", "format": "functional", "details": "in the assay text read “at 700 nM” for “at 700 uM”", "procedure,_shortened": "as §3"}, "[17]": {"molecular_target": "T1, Histone deacetylase 1/6 (Homo sapiens)", "experiment": "Inhibition of HDAC1/HDAC6 in human Cal27CisR cells assessed as potentiation of 10 uM cisplatin-induced cytotoxicity by measuring combination index at 500 nM preincubated for 48 hrs followed by cisplatin treatment measured after 72 hrs by MTT assay"}, "CAL-27 [18]": {"system": "CAL-27", "experiment": "Potentiation of 0.316 uM cisplatin-induced cytotoxicity against human CAL27 cells assessed as decrease in cell viability by measuring combination index at 800 uM preincubated for 48 hrs followed by cisplatin treatment measured after 72 hrs by MTT assay", "format": "functional", "details": "in the assay text read “at 800 nM” for “at 800 uM”", "procedure,_shortened": "as §1"}, "CAL-27 [19]": {"system": "CAL-27", "experiment": "Potentiation of 2 uM cisplatin-induced cytotoxicity against human CAL27 cells assessed as decrease in cell viability by measuring combination index at 500 uM preincubated for 48 hrs followed by cisplatin treatment measured after 72 hrs by MTT assay", "format": "functional", "details": "in the assay text read “at 500 nM” for “at 500 uM”", "procedure,_shortened": "as §3"}},
  "data": [
    {"smiles": "COc1cc(NC(=O)NOCCCCCC(=O)NO)c2nc(OC)cc(C)c2c1", "values": [
      {"measurement": "Ratio IC50", "setting": "Homo sapiens [1]", "value": 550},
      {"measurement": "CI", "setting": "[2]", "value": 0.19},
      {"measurement": "CI", "setting": "[3]", "value": 0.17},
      {"measurement": "IC50", "setting": "[4]", "value": 500, "unit": "nM"},
      {"measurement": "CI", "setting": "[5]", "value": 0.21},
      {"measurement": "CI", "setting": "[6]", "value": 0.26},
      {"measurement": "CI", "setting": "[7]", "value": 0.29},
      {"measurement": "IC50", "setting": "[8]", "value": 500, "unit": "nM"},
      {"measurement": "CI", "setting": "[9]", "value": 0.56},
      {"measurement": "CI", "setting": "[10]", "value": "< 0.2"},
      {"measurement": "Ratio IC50", "setting": "Homo sapiens [11]", "value": "> 3500"},
      {"measurement": "CI", "setting": "[12]", "value": 0.2},
      {"measurement": "CI", "setting": "[13]", "value": 0.23},
      {"measurement": "CI", "setting": "CAL-27 [14]", "value": 0.43},
      {"measurement": "CI", "setting": "CAL-27 [15]", "value": 0.66},
      {"measurement": "CI", "setting": "CAL-27 [16]", "value": 0.6},
      {"measurement": "CI", "setting": "[17]", "value": 0.16},
      {"measurement": "CI", "setting": "CAL-27 [18]", "value": 0.84},
      {"measurement": "CI", "setting": "CAL-27 [19]", "value": 0.42}
    ]},
    {"smiles": "COc1cc(NC(=O)NOCCCCCC(=O)NO)c2ncccc2c1", "values": [
      {"measurement": "Ratio IC50", "setting": "Homo sapiens [1]", "value": "> 100"},
      {"measurement": "CI", "setting": "[2]", "value": 0.96},
      {"measurement": "CI", "setting": "[3]", "value": 0.36},
      {"measurement": "IC50", "setting": "[4]", "value": 500, "unit": "nM"},
      {"measurement": "CI", "setting": "[5]", "value": 0.37},
      {"measurement": "CI", "setting": "[6]", "value": "< 0.2"},
      {"measurement": "CI", "setting": "[7]", "value": 0.51},
      {"measurement": "IC50", "setting": "[8]", "value": 700, "unit": "nM"},
      {"measurement": "CI", "setting": "[9]", "value": "< 0.2"},
      {"measurement": "CI", "setting": "[10]", "value": "< 0.2"},
      {"measurement": "Ratio IC50", "setting": "Homo sapiens [11]", "value": "> 3500"},
      {"measurement": "CI", "setting": "[12]", "value": 0.35},
      {"measurement": "CI", "setting": "[13]", "value": 0.41},
      {"measurement": "CI", "setting": "CAL-27 [14]", "value": 0.35},
      {"measurement": "CI", "setting": "CAL-27 [15]", "value": 0.87},
      {"measurement": "CI", "setting": "CAL-27 [16]", "value": 0.43},
      {"measurement": "CI", "setting": "[17]", "value": 0.36},
      {"measurement": "CI", "setting": "CAL-27 [18]", "value": "<0.2"},
      {"measurement": "CI", "setting": "CAL-27 [19]", "value": 0.49}
    ]},
    {"smiles": "COc1cc(NC(=O)NOCCCCCC(=O)NO)c2nccc(C)c2c1", "values": [
      {"measurement": "Ratio IC50", "setting": "Homo sapiens [1]", "value": "> 100"},
      {"measurement": "CI", "setting": "[2]", "value": 0.28},
      {"measurement": "CI", "setting": "[3]", "value": 0.2},
      {"measurement": "IC50", "setting": "[4]", "value": 400, "unit": "nM"},
      {"measurement": "CI", "setting": "[5]", "value": 0.28},
      {"measurement": "CI", "setting": "[6]", "value": 0.71},
      {"measurement": "CI", "setting": "[7]", "value": 0.26},
      {"measurement": "IC50", "setting": "[8]", "value": 500, "unit": "nM"},
      {"measurement": "CI", "setting": "[9]", "value": "< 0.2"},
      {"measurement": "CI", "setting": "[10]", "value": "< 0.2"},
      {"measurement": "Ratio IC50", "setting": "Homo sapiens [11]", "value": "> 3500"},
      {"measurement": "CI", "setting": "[12]", "value": 0.26},
      {"measurement": "CI", "setting": "[13]", "value": 0.21},
      {"measurement": "CI", "setting": "CAL-27 [14]", "value": 0.29},
      {"measurement": "CI", "setting": "CAL-27 [15]", "value": 0.49},
      {"measurement": "CI", "setting": "CAL-27 [16]", "value": 0.36},
      {"measurement": "CI", "setting": "[17]", "value": 0.25},
      {"measurement": "CI", "setting": "CAL-27 [18]", "value": 0.56},
      {"measurement": "CI", "setting": "CAL-27 [19]", "value": 0.27}
    ]}
  ]
}
